Activity calls are given as the source filed them. The rule behind the calls is not given here.
How the values were obtained:
[1] = Cytotoxicity against cisplatin-resistant human CA3ST cells after 72 hrs by MTT assay; assay type: functional, cell-based
Outline: (§1)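 MTT assay: 3000 cells/well seeded, compound added next day, each concentration in quadruplicate, 72 h at 37 °C; medium replaced with 20 µg MTT/well for 4 h, formazan dissolved in DMSO, OD 545 nm. […] Fibroblasts: normal skin fibroblasts from donor, DMEM/10% FBS, used at 32 and 36 population doublings.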

SW480 = assay: Cytotoxicity against human SW480 cells after 72 hrs by MTT assay; assay type: functional, cell-based; settings: SW480, 72 h; outline: as §1
MIA PaCa-2 = assay: Cytotoxicity against human MIAPaCa2 cells after 72 hrs by MTT assay; assay type: functional, cell-based; settings: MIA PaCa-2, 72 h; outline: as §1
RT-112 = assay: Cytotoxicity against human RT112 cells after 72 hrs by MTT assay; assay type: functional, cell-based; settings: RT-112, 72 h; outline: as §1
[2] = Cytotoxicity against human Fibroblast cells after 72 hrs by MTT assay; assay type: cell-based; outline: as §1
[3] = Therapeutic index, ratio IC50 for cisplatin-resistant human CA3ST cells to IC50 for normal human fibroblasts; assay type: cell-based; settings: read-out: Ratio IC50
Outline: (§2)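 IC50 values came from an MTT assay. Cells were seeded at 3000 per well and dosed the next day, with each concentration in quadruplicate. After 72 h at 37 °C, MTT (20 µg/well) was added for 4 h; formazan was dissolved in DMSO and read at 545 nm. Each experiment was done three times. Normal skin fibroblasts were used at 32 and 36 population doublings. T.I. = tumor-cell IC50 / fibroblast IC50.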

[4] = Therapeutic index, ratio IC50 for human SW480 cells to IC50 for normal human fibroblasts; assay type: cell-based; settings: SW480 cells versus normal human fibroblasts, read-out: Ratio IC50; outline: as §2
[5] = Therapeutic index, ratio IC50 for human RT112 cells to IC50 for normal human fibroblasts; assay type: cell-based, RT-112; settings: RT112 cells versus normal human fibroblasts, read-out: Ratio IC50; outline: as §2
Nucleic Acid = assay: Binding affinity to calf thymus DNA assessed as change in melting temperature at compound to DNA ratio of 0.3; assay type: nucleic-acid assay; settings: Bos taurus
Outline: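 ct-DNA sonicated, filtered, in Na-cacodylate buffer pH 7, I = 0.05 mol dm-3, 2 x 10^-5 mol dm-3 (as phosphate, ε260 = 6600); compound/DNA ratio 0.3. Absorbance at 260 nm followed versus temperature, compound absorbance subtracted, curves normalized. Tm taken from first-derivative maximum, confirmed by tangent method; ΔTm = Tm(complex) − Tm(free DNA), mean of ≥2 runs, error ±0.5 °C.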

HeLa [6] = assay: Cell cycle arrest in human HeLa cells assessed as accumulation at S phase at 21 uM after 24 hrs by propidium iodide staining -based flow cytometry(reference value: 27.7 %); assay type: functional
Outline: (§3)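 HeLa seeded at 100 000 cells/well, treated next day with 0.78, 7 or 21 µM for 24, 48 or 72 h. Adherent plus floating cells collected, PBS-washed, fixed overnight in 70% ethanol at −20 °C, RNase A 30 µg/ml 1 h RT, propidium iodide 16.7 µg/ml 30 min dark; DNA content by flow cytometry, phase percentages including subG1 reported.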

HeLa [7] = assay: Cell cycle arrest in human HeLa cells assessed as accumulation at subG1 phase at 0.78 uM after 24 hrs by propidium iodide staining -based flow cytometry (reference value: 9.4 %); assay type: functional; outline: as §3
HeLa [8] = assay: Cell cycle arrest in human HeLa cells assessed as accumulation at subG1 phase at 7 uM after 24 hrs by propidium iodide staining -based flow cytometry (reference value: 9.4 %); assay type: functional; outline: as §3
HeLa [9] = assay: Cell cycle arrest in human HeLa cells assessed as accumulation at G0/G1 phase at 0.78 uM after 48 hrs by propidium iodide staining -based flow cytometry (reference value: 63.8 %); assay type: functional; outline: as §3
HeLa [10] = assay: Cell cycle arrest in human HeLa cells assessed as accumulation at G2/M phase at 0.78 uM after 48 hrs by propidium iodide staining -based flow cytometry (reference value: 9.9 %); assay type: functional; outline: as §3
HeLa [11] = assay: Cell cycle arrest in human HeLa cells assessed as accumulation at subG1 phase at 0.78 uM after 48 hrs by propidium iodide staining -based flow cytometry (reference value: 8.5 %); assay type: functional; outline: as §3
HeLa [12] = assay: Cell cycle arrest in human HeLa cells assessed as accumulation at subG1 phase at 21 uM after 48 hrs by propidium iodide staining -based flow cytometry (reference value: 8.5 %); assay type: functional; outline: as §3
HeLa [13] = assay: Cell cycle arrest in human HeLa cells assessed as accumulation at G0/G1 phase at 0.78 uM after 72 hrs by propidium iodide staining -based flow cytometry (reference value: 66.9 %); assay type: functional; outline: as §3
HeLa [14] = assay: Cell cycle arrest in human HeLa cells assessed as accumulation at S phase at 7 uM after 72 hrs by propidium iodide staining -based flow cytometry (reference value: 23.5 %); assay type: functional; outline: as §3
HeLa [15] = assay: Cell cycle arrest in human HeLa cells assessed as accumulation at G2/M phase at 0.78 uM after 72 hrs by propidium iodide staining -based flow cytometry (reference value: 9.7 %); assay type: functional; outline: as §3
HeLa [16] = assay: Cell cycle arrest in human HeLa cells assessed as accumulation at subG1 phase at 7 uM after 72 hrs by propidium iodide staining -based flow cytometry (reference value: 7.2 %); assay type: functional; outline: as §3
HeLa [17] = assay: Cell cycle arrest in human HeLa cells assessed as accumulation at subG1 phase at 21 uM after 72 hrs by propidium iodide staining -based flow cytometry (reference value: 7.2 %); assay type: functional; outline: as §3
HeLa [18] = assay: Induction of reactive oxygen species generation in human HeLa cells at 7 uM after 6 hrs by FACS analysis; assay type: functional, cell-based
Outline: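 Logarithmically growing HeLa cells were preloaded with 10 µM CM-H2DCFDA for 1 h. They were then exposed to 7, 20 or 40 µM for 8 h, or to 7 µM for 2, 4 or 6 h. Cells were trypsinized, fixed in cold 80% methanol, resuspended in PBS and read for fluorescence by flow cytometry. The positive control was 0.01% H2O2 for 30 min.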

HeLa [19] = assay: Induction of CHOP expression in human HeLa cells at 0.09 to 7 uM after 48 hrs by Western blot analysis; assay type: functional, cell-based
Outline: (§4)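 Log-phase HeLa exposed to a concentration series for 48 h, or to 7 µM over a time course. Extracts resolved on 10% SDS gels, blotted to nitrocellulose, blocked 5% milk; anti-CHOP 1:1000 in 5% BSA overnight at 4 °C, HRP secondary 1:5000 2 h RT, ECL detection; ERK2 reprobe as loading control.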

HeLa [20] = assay: Induction of CHOP expression in human HeLa cells at 7 uM up to 8 hrs by Western blot analysis; assay type: functional, cell-based; outline: as §4
HeLa [21] = assay: Induction of apoptotis in human HeLa cells assessed as cleavage of procaspase 9 at 7 uM after 48 hrs by Western blot analysis; assay type: functional, cell-based
Outline: (§5)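 HeLa cells were treated for 48 h at 7 µM and analysed by Western blot (10% SDS gels, nitrocellulose, HRP secondary, ECL, ERK2 loading control) for cleavage of apoptotic proteins. Antibodies: anti-PARP 1:4000; anti-caspase-3 and anti-caspase-8 1:1000; rabbit polyclonal anti-caspase-9 1:1000.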

HeLa [22] = assay: Induction of apoptotis in human HeLa cells assessed as cleavage of procaspase 3 at 7 uM after 48 hrs by Western blot analysis; assay type: functional, cell-based; outline: as §5
[23] = Stability of the compound in DMSO after 26.25 hrs by LC/MS/MS analysis in presence of 10% FBS; assay type: physicochemical; settings: cattle, DMSO with 10% FBS; read-out: Stability

For `CC(=O)N(/N=N/c1ccc([N+](=O)[O-])cc1Cl)c1ccc([N+](=O)[O-])cc1Cl`, the IC50 [1] was 0.63 µM, the IC50 (SW480) was 0.53 µM and the IC50 (MIA PaCa-2) was 0.52 µM. It also gave an IC50 (RT-112) of 7.2 µM, an IC50 [2] of 14 µM and a selectivity ratio [3] of 0.045. The selectivity ratio [4] was 0.038, the selectivity ratio [5] was 0.514 and the Activity (Nucleic Acid) was “inactive”. The Activity (HeLa [6]) was 20.2%, the Activity (HeLa [7]) was 8.7% and the Activity (HeLa [8]) was 13.2%. The Activity (HeLa [9]) was 74.5%, the Activity (HeLa [10]) was 7% and the Activity (HeLa [11]) was 15.8%. It also gave an Activity (HeLa [12]) of 46.5%, an Activity (HeLa [13]) of 59.1% and an Activity (HeLa [14]) of 15.2%. It also gave an Activity (HeLa [15]) of 8.4%, an Activity (HeLa [16]) of 33% and an Activity (HeLa [17]) of 80.2%. For the same molecule, the Activity (HeLa [18]) was “Active”, the Activity (HeLa [19]) was “Active” and the Activity (HeLa [20]) was “inactive”. For the same molecule, the Activity (HeLa [21]) was “Active”, the Activity (HeLa [22]) was “Active” and the remaining at 26.25 h [23] was 57%.

— ChEMBL document CHEMBL1806465, “Synthesis and biological evaluation of 4-nitro-substituted 1,3-diaryltriazenes as a novel class of potent antitumor agents” (Eur J Med Chem, 2011)
